Experimental data taken from ChEMBL document CHEMBL5058577, “EUbOPEN Chemogenomics Library 2 (Multiplex)” (2022).

Test system: Fibroblast
Experiment: Multiplex assay against human fibroblast
Type: toxicity, cell-based
In short: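 Compound was added to live cells that had been stained at seeding with Hoechst33342, BioTracker Green Microtubule Cytoskeleton Dye, MitoTracker Red and Annexin V Alexa Fluor 680, and imaging followed on a CQ1 microscope at 37°C and 5% CO2. CellPathfinder machine-learning gating divided cells into Hoechst high-intensity objects or normal cells, normal cells into healthy, pyknosed or fragmented nuclei, and pyknosed cells into mitotic or apoptotic. Tubulin, mitochondrial-mass and membrane-permeability phenotypes are per cents of healthy-nucleus cells.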

[1] = 12 h, 1 µM, compound concentration 1 uM, replicate 1
[2] = 12 h, 1 µM, compound concentration 1 uM, replicate 2
[3] = 12 h, 10 µM, compound concentration 10 uM, replicate 1
[4] = 12 h, 10 µM, compound concentration 10 uM, replicate 2
[5] = 24 h, 1 µM, compound concentration 1 uM, replicate 1
[6] = 24 h, 1 µM, compound concentration 1 uM, replicate 2
[7] = 24 h, 10 µM, compound concentration 10 uM, replicate 1
[8] = 24 h, 10 µM, compound concentration 10 uM, replicate 2
[9] = 48 h, 1 µM, compound concentration 1 uM, replicate 1
[10] = 48 h, 1 µM, compound concentration 1 uM, replicate 2
[11] = 48 h, 10 µM, compound concentration 10 uM, replicate 1
[12] = 48 h, 10 µM, compound concentration 10 uM, replicate 2

CNC[C@H](O)c1ccc(O)c(O)c1 [EPINEPHRINE]
Population Apoptotic (%) [1]: 36%
Population Fragmented Nuclei (%) [1]: 17%
Population Healthy Nuclei (%) [1]: 66%
Population Hoechst High Intensity Objects (%) [1]: 1%
Population Membrane Permeable-Phenotype (%) [1]: 1%
Population Mitochondria Different-Phenotype (%) [1]: 3%
Population Mitotic Cells (%) [1]: 63%
Population Normal (%) [1]: 98%
Population Pyknosed Nuclei (%) [1]: 16%
Population Tubulin-Different-Phenotype (%) [1]: 15%
Population Apoptotic (%) [2]: 40%
Population Fragmented Nuclei (%) [2]: 38%
Population Healthy Nuclei (%) [2]: 44%
Population Membrane Permeable-Phenotype (%) [2]: 13%
Population Mitochondria Different-Phenotype (%) [2]: 7%
Population Mitotic Cells (%) [2]: 60%
Population Pyknosed Nuclei (%) [2]: 17%
Population Tubulin-Different-Phenotype (%) [2]: 42%
Population Apoptotic (%) [3]: 40%
Population Fragmented Nuclei (%) [3]: 18%
Population Healthy Nuclei (%) [3]: 61%
Population Hoechst High Intensity Objects (%) [3]: 3%
Population Membrane Permeable-Phenotype (%) [3]: 1%
Population Mitochondria Different-Phenotype (%) [3]: 6%
Population Mitotic Cells (%) [3]: 60%
Population Normal (%) [3]: 96%
Population Pyknosed Nuclei (%) [3]: 20%
Population Tubulin-Different-Phenotype (%) [3]: 23%
Population Apoptotic (%) [4]: 32%
Population Fragmented Nuclei (%) [4]: 39%
Population Healthy Nuclei (%) [4]: 37%
Population Hoechst High Intensity Objects (%) [4]: 7%
Population Membrane Permeable-Phenotype (%) [4]: 12%
Population Mitochondria Different-Phenotype (%) [4]: 8%
Population Mitotic Cells (%) [4]: 67%
Population Normal (%) [4]: 92%
Population Pyknosed Nuclei (%) [4]: 23%
Population Tubulin-Different-Phenotype (%) [4]: 55%
Population Apoptotic (%) [5]: 54%
Population Fragmented Nuclei (%) [5]: 12%
Population Healthy Nuclei (%) [5]: 70%
Population Hoechst High Intensity Objects (%) [5]: 0%
Population Membrane Permeable-Phenotype (%) [5]: 0%
Population Mitochondria Different-Phenotype (%) [5]: 3%
Population Mitotic Cells (%) [5]: 45%
Population Normal (%) [5]: 99%
Population Pyknosed Nuclei (%) [5]: 16%
Population Tubulin-Different-Phenotype (%) [5]: 11%
Population Apoptotic (%) [6]: 23%
Population Fragmented Nuclei (%) [6]: 38%
Population Healthy Nuclei (%) [6]: 47%
Population Hoechst High Intensity Objects (%) [6]: 3%
Population Membrane Permeable-Phenotype (%) [6]: 12%
Population Mitochondria Different-Phenotype (%) [6]: 6%
Population Mitotic Cells (%) [6]: 76%
Population Normal (%) [6]: 96%
Population Pyknosed Nuclei (%) [6]: 14%
Population Tubulin-Different-Phenotype (%) [6]: 32%
Population Apoptotic (%) [7]: 65%
Population Fragmented Nuclei (%) [7]: 16%
Population Healthy Nuclei (%) [7]: 60%
Population Hoechst High Intensity Objects (%) [7]: 3%
Population Membrane Permeable-Phenotype (%) [7]: 0%
Population Mitochondria Different-Phenotype (%) [7]: 5%
Population Mitotic Cells (%) [7]: 34%
Population Normal (%) [7]: 96%
Population Pyknosed Nuclei (%) [7]: 23%
Population Tubulin-Different-Phenotype (%) [7]: 21%
Population Apoptotic (%) [8]: 38%
Population Fragmented Nuclei (%) [8]: 39%
Population Healthy Nuclei (%) [8]: 44%
Population Membrane Permeable-Phenotype (%) [8]: 12%
Population Mitochondria Different-Phenotype (%) [8]: 4%
Population Mitotic Cells (%) [8]: 61%
Population Pyknosed Nuclei (%) [8]: 15%
Population Tubulin-Different-Phenotype (%) [8]: 51%
Population Apoptotic (%) [9]: 50%
Population Fragmented Nuclei (%) [9]: 17%
Population Healthy Nuclei (%) [9]: 67%
Population Hoechst High Intensity Objects (%) [9]: 1%
Population Membrane Permeable-Phenotype (%) [9]: 0%
Population Mitochondria Different-Phenotype (%) [9]: 6%
Population Mitotic Cells (%) [9]: 50%
Population Normal (%) [9]: 98%
Population Pyknosed Nuclei (%) [9]: 15%
Population Tubulin-Different-Phenotype (%) [9]: 23%
Population Apoptotic (%) [10]: 38%
Population Fragmented Nuclei (%) [10]: 41%
Population Healthy Nuclei (%) [10]: 48%
Population Membrane Permeable-Phenotype (%) [10]: 6%
Population Mitochondria Different-Phenotype (%) [10]: 5%
Population Mitotic Cells (%) [10]: 61%
Population Pyknosed Nuclei (%) [10]: 10%
Population Tubulin-Different-Phenotype (%) [10]: 45%
Population Apoptotic (%) [11]: 77%
Population Fragmented Nuclei (%) [11]: 20%
Population Healthy Nuclei (%) [11]: 65%
Population Hoechst High Intensity Objects (%) [11]: 2%
Population Membrane Permeable-Phenotype (%) [11]: 2%
Population Mitochondria Different-Phenotype (%) [11]: 4%
Population Mitotic Cells (%) [11]: 22%
Population Normal (%) [11]: 97%
Population Pyknosed Nuclei (%) [11]: 13%
Population Tubulin-Different-Phenotype (%) [11]: 32%
Population Apoptotic (%) [12]: 37%
Population Fragmented Nuclei (%) [12]: 50%
Population Healthy Nuclei (%) [12]: 44%
Population Hoechst High Intensity Objects (%) [12]: 3%
Population Membrane Permeable-Phenotype (%) [12]: 6%
Population Mitochondria Different-Phenotype (%) [12]: 3%
Population Mitotic Cells (%) [12]: 62%
Population Normal (%) [12]: 96%
Population Pyknosed Nuclei (%) [12]: 5%
Population Tubulin-Different-Phenotype (%) [12]: 46%

O=S(=O)(c1ccccc1)c1cnc2c(N3CCNCC3)cccc2c1 [INTEPIRDINE]
Population Apoptotic (%) [1]: 50%
Population Fragmented Nuclei (%) [1]: 23%
Population Healthy Nuclei (%) [1]: 67%
Population Hoechst High Intensity Objects (%) [1]: 3%
Population Membrane Permeable-Phenotype (%) [1]: 0%
Population Mitochondria Different-Phenotype (%) [1]: 2%
Population Mitotic Cells (%) [1]: 50%
Population Normal (%) [1]: 96%
Population Pyknosed Nuclei (%) [1]: 9%
Population Tubulin-Different-Phenotype (%) [1]: 26%
Total Cell Count [1]: 212
Population Apoptotic (%) [2]: 34%
Population Fragmented Nuclei (%) [2]: 28%
Population Healthy Nuclei (%) [2]: 47%
Population Hoechst High Intensity Objects (%) [2]: 4%
Population Membrane Permeable-Phenotype (%) [2]: 7%
Population Mitochondria Different-Phenotype (%) [2]: 7%
Population Mitotic Cells (%) [2]: 65%
Population Normal (%) [2]: 95%
Population Pyknosed Nuclei (%) [2]: 24%
Population Tubulin-Different-Phenotype (%) [2]: 61%
Total Cell Count [2]: 148
Population Apoptotic (%) [3]: 75%
Population Fragmented Nuclei (%) [3]: 22%
Population Healthy Nuclei (%) [3]: 62%
Population Hoechst High Intensity Objects (%) [3]: 1%
Population Membrane Permeable-Phenotype (%) [3]: 1%
Population Mitochondria Different-Phenotype (%) [3]: 8%
Population Mitotic Cells (%) [3]: 25%
Population Normal (%) [3]: 98%
Population Pyknosed Nuclei (%) [3]: 14%
Population Tubulin-Different-Phenotype (%) [3]: 44%
Total Cell Count [3]: 138
Population Apoptotic (%) [4]: 61%
Population Fragmented Nuclei (%) [4]: 43%
Population Healthy Nuclei (%) [4]: 40%
Population Hoechst High Intensity Objects (%) [4]: 6%
Population Membrane Permeable-Phenotype (%) [4]: 5%
Population Mitochondria Different-Phenotype (%) [4]: 13%
Population Mitotic Cells (%) [4]: 38%
Population Normal (%) [4]: 93%
Population Pyknosed Nuclei (%) [4]: 16%
Population Tubulin-Different-Phenotype (%) [4]: 68%
Total Cell Count [4]: 136
Population Apoptotic (%) [5]: 54%
Population Fragmented Nuclei (%) [5]: 16%
Population Healthy Nuclei (%) [5]: 72%
Population Hoechst High Intensity Objects (%) [5]: 5%
Population Membrane Permeable-Phenotype (%) [5]: 2%
Population Mitochondria Different-Phenotype (%) [5]: 4%
Population Mitotic Cells (%) [5]: 45%
Population Normal (%) [5]: 94%
Population Pyknosed Nuclei (%) [5]: 10%
Population Tubulin-Different-Phenotype (%) [5]: 28%
Total Cell Count [5]: 212
Population Apoptotic (%) [6]: 41%
Population Fragmented Nuclei (%) [6]: 32%
Population Healthy Nuclei (%) [6]: 44%
Population Hoechst High Intensity Objects (%) [6]: 0%
Population Membrane Permeable-Phenotype (%) [6]: 1%
Population Mitotic Cells (%) [6]: 58%
Population Normal (%) [6]: 99%
Population Pyknosed Nuclei (%) [6]: 24%
Population Tubulin-Different-Phenotype (%) [6]: 59%
Total Cell Count [6]: 151
Population Apoptotic (%) [7]: 40%
Population Fragmented Nuclei (%) [7]: 28%
Population Healthy Nuclei (%) [7]: 65%
Population Hoechst High Intensity Objects (%) [7]: 1%
Population Membrane Permeable-Phenotype (%) [7]: 0%
Population Mitochondria Different-Phenotype (%) [7]: 7%
Population Mitotic Cells (%) [7]: 60%
Population Normal (%) [7]: 98%
Population Pyknosed Nuclei (%) [7]: 6%
Population Tubulin-Different-Phenotype (%) [7]: 50%
Total Cell Count [7]: 152
Population Apoptotic (%) [8]: 91%
Population Fragmented Nuclei (%) [8]: 39%
Population Healthy Nuclei (%) [8]: 50%
Population Hoechst High Intensity Objects (%) [8]: 4%
Population Membrane Permeable-Phenotype (%) [8]: 3%
Population Mitochondria Different-Phenotype (%) [8]: 15%
Population Mitotic Cells (%) [8]: 8%
Population Normal (%) [8]: 95%
Population Pyknosed Nuclei (%) [8]: 10%
Population Tubulin-Different-Phenotype (%) [8]: 67%
Total Cell Count [8]: 123
Population Apoptotic (%) [9]: 66%
Population Fragmented Nuclei (%) [9]: 22%
Population Healthy Nuclei (%) [9]: 69%
Population Hoechst High Intensity Objects (%) [9]: 5%
Population Membrane Permeable-Phenotype (%) [9]: 0%
Population Mitochondria Different-Phenotype (%) [9]: 2%
Population Mitotic Cells (%) [9]: 33%
Population Normal (%) [9]: 94%
Population Pyknosed Nuclei (%) [9]: 7%
Population Tubulin-Different-Phenotype (%) [9]: 34%
Total Cell Count [9]: 213
Population Apoptotic (%) [10]: 52%
Population Fragmented Nuclei (%) [10]: 39%
Population Healthy Nuclei (%) [10]: 45%
Population Hoechst High Intensity Objects (%) [10]: 3%
Population Membrane Permeable-Phenotype (%) [10]: 1%
Population Mitotic Cells (%) [10]: 48%
Population Normal (%) [10]: 96%
Population Pyknosed Nuclei (%) [10]: 15%
Population Tubulin-Different-Phenotype (%) [10]: 54%
Total Cell Count [10]: 170
Population Apoptotic (%) [11]: 63%
Population Fragmented Nuclei (%) [11]: 23%
Population Healthy Nuclei (%) [11]: 67%
Population Hoechst High Intensity Objects (%) [11]: 3%
Population Membrane Permeable-Phenotype (%) [11]: 1%
Population Mitochondria Different-Phenotype (%) [11]: 15%
Population Mitotic Cells (%) [11]: 36%
Population Normal (%) [11]: 96%
Population Pyknosed Nuclei (%) [11]: 8%
Population Tubulin-Different-Phenotype (%) [11]: 47%
Total Cell Count [11]: 139
Population Apoptotic (%) [12]: 40%
Population Fragmented Nuclei (%) [12]: 48%
Population Healthy Nuclei (%) [12]: 38%
Population Hoechst High Intensity Objects (%) [12]: 6%
Population Membrane Permeable-Phenotype (%) [12]: 6%
Population Mitochondria Different-Phenotype (%) [12]: 6%
Population Mitotic Cells (%) [12]: 60%
Population Normal (%) [12]: 93%
Population Pyknosed Nuclei (%) [12]: 12%
Population Tubulin-Different-Phenotype (%) [12]: 57%
Total Cell Count [12]: 125
